# Key:
# Mus musculus [1] = assay: Anxiolytic-like activity in ddY mouse assessed as number of shuttle per hour at 10 mg/kg, po by discrete shuttle avoidance test; format: functional
# Outline: (§1)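 Male ddY mice (7 weeks, 33-36 g), pretrained and reused, showing stable baselines (150-250 shuttles/h, fewer than 10 shocks per session). Single oral dose immediately before a 60-min discrete shuttle avoidance session of 120 trials. Shuttles were full crossings of the chamber. Drug tests ran 3-4 days apart. Vehicle controls; n=10 per group; mean ± SEM; one- or two-way ANOVA with Student-Newman-Keuls.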
# Mus musculus [2] = assay: Anxiolytic-like activity in ddY mouse assessed as number of shocks per hour at 10 mg/kg, po by discrete shuttle avoidance test; format: functional; outline: as §1
# Mus musculus [3] = assay: Anxiolytic-like activity in ddY mouse assessed as time spent in open-sided arms at 1 mg/kg, po for 7 days measured 24 hrs after final drug administration by elevated plus-maze test; format: functional
# Outline: (§2)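 Elevated plus-maze with two walled arms (6 × 30 × 10 cm); time (s) in the open-sided arms recorded 24 h after the last of daily oral doses given for the stated number of days. Male ddY mice, 7 weeks, drug-naive, used once. Mean ± SEM; ANOVA with Student-Newman-Keuls.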
# Mus musculus [4] = assay: Anxiolytic-like activity in ddY mouse assessed as ambulatory activity at 1 mg/kg, po for 7 days measured 24 hrs after final drug administration assessed per 5 mins by tilting type ambulometer test; format: functional
# Outline: (§3)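 Male ddY mice (7 weeks, 33-36 g) dosed orally once daily (0.1 mL/10 g) for the stated number of days. Plus-maze 24 h after final dose, then ambulatory activity counted for 5 min on a tilting ambulometer immediately after. Animals used once; N per group as tabulated; mean ± SEM; ANOVA with Student-Newman-Keuls.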
# Mus musculus [5] = assay: Anxiolytic-like activity in ddY mouse assessed as time spent in open-sided arms at 0.3 mg/kg, po for 7 days measured 24 hrs after final drug administration by elevated plus-maze test; format: functional
# Mus musculus [6] = assay: Anxiolytic-like activity in ddY mouse assessed as ambulatory activity at 0.3 mg/kg, po for 7 days measured 24 hrs after final drug administration assessed per 5 mins by tilting type ambulometer test; format: functional
# Mus musculus [7] = assay: Anxiolytic-like activity in ddY mouse assessed as time spent in open-sided arms at 2 mg/kg, po for 7 days measured 24 hrs after final drug administration by elevated plus-maze test; format: functional; outline: as §2
# Mus musculus [8] = assay: Anxiolytic-like activity in ddY mouse assessed as ambulatory activity at 2 mg/kg, po for 1 day measured after 1 hr assessed per 5 mins by tilting type ambulometer test; format: functional
# Outline: (§4)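 Ambulatory activity counted for 5 min on a tilting ambulometer immediately after the maze. 10 mice per group; mean ± SEM; one-way ANOVA with Student-Newman-Keuls.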
# Mus musculus [9] = assay: Anxiolytic-like activity in ddY mouse assessed as ambulatory activity at 1 mg/kg, po for 5 days measured 24 hrs after final drug administration assessed per 5 mins by tilting type ambulometer test; format: functional; outline: as §3
# Mus musculus [10] = assay: Anxiolytic-like activity in ddY mouse assessed as number of shuttle per hour at 5 mg/kg, po administered 30 mins before test by discrete shuttle avoidance test; format: functional
# Outline: (§5)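 Well-trained male ddY mice with stable baselines (150-250 shuttles/h, under 10 shocks) had 60-min discrete shuttle avoidance sessions of 120 trials, dosed orally 30 min before. Shuttles and shocks per hour counted. Drug tests at 3-4 day intervals, mice reused; 10 mice per group; mean ± SEM; one-way ANOVA with Student-Newman-Keuls.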
# Mus musculus [11] = assay: Anxiolytic-like activity in ddY mouse assessed as ambulatory activity at 1 mg/kg, po for 4 days measured 24 hrs after final drug administration assessed per 5 mins by tilting type ambulometer test; format: functional
# Mus musculus [12] = assay: Toxicity in ddY mouse at 1 to 2 mg/kg, po; format: organism-based; parameters: dose 1-2 mg/kg, route oral; conditions: in vivo
# Mus musculus [13] = assay: Anxiolytic-like activity in ddY mouse assessed as time spent in open-sided arms at 1 mg/kg, po for 4 days measured 24 hrs after final drug administration by elevated plus-maze test; format: functional
# Mus musculus [14] = assay: Toxicity in ddY mouse assessed as induction of muscle relaxation at 1 mg/kg, po after 1 to 3 hrs; format: organism-based; parameters: dose 1 mg/kg, route oral; conditions: in vivo
# Mus musculus [15] = assay: Toxicity in ddY mouse assessed as body weight gain after repeated administration; format: organism-based; conditions: in vivo
# Mus musculus [16] = assay: Toxicity in ddY mouse assessed as induction of excitation at 20 mg/kg, po after 1 to 3 hrs; format: organism-based; parameters: dose 20 mg/kg, route oral; conditions: in vivo
# Mus musculus [17] = assay: Anxiolytic-like activity in ddY mouse assessed as time spent in open-sided arms at 1 mg/kg, po for 1 day measured after 1 hr by elevated plus-maze test; format: functional
# Outline: (§6)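 Elevated plus-maze with two walled arms (6 × 30 × 10 cm) and an 8 × 8 cm central platform; read-out is time (s) in the open-sided arms. 10 mice per group, each used once; mean ± SEM; one-way ANOVA with Student-Newman-Keuls.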
# Mus musculus [18] = assay: Anxiolytic-like activity in ddY mouse assessed as pentobarbital-induced sleep time at 10 mg/kg, po administered 30 mins before pentobarbital challenge; format: functional
# Outline: (§7)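 Oral dose to male ddY mice 30 min before pentobarbital-Na 50 mg/kg ip. Sleep time is the interval between loss and recovery of righting reflex (s). Separate drug-naive mice, used once; 10 per group; mean ± SEM; one-way ANOVA with Student-Newman-Keuls.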
# Mus musculus [19] = assay: Anxiolytic-like activity in ddY mouse assessed as number of shocks per hour at 5 mg/kg, po administered 30 mins before test by discrete shuttle avoidance test; format: functional; outline: as §5
# Mus musculus [20] = assay: Anxiolytic-like activity in ddY mouse assessed as number of shuttle per hour at 1 mg/kg, po administered 30 mins before test by discrete shuttle avoidance test; format: functional; outline: as §5
# Mus musculus [21] = assay: Anxiolytic-like activity in ddY mouse assessed as number of shocks per hour at 1 mg/kg, po administered 30 mins before test by discrete shuttle avoidance test; format: functional; outline: as §5
# Mus musculus [22] = assay: Anxiolytic-like activity in ddY mouse assessed as ambulatory activity at 1 mg/kg, po for 2 days measured 24 hrs after final drug administration assessed per 5 mins by tilting type ambulometer test; format: functional; outline: as §3
# Mus musculus [23] = assay: Anxiolytic-like activity in ddY mouse assessed as pentobarbital-induced sleep time at 1 mg/kg, po administered 30 mins before pentobarbital challenge; format: functional; outline: as §7
# Mus musculus [24] = assay: Anxiolytic-like activity in ddY mouse assessed as time spent in open-sided arms at 1 mg/kg, po for 5 days measured 24 hrs after final drug administration by elevated plus-maze test; format: functional; outline: as §2
# Mus musculus [25] = assay: Anxiolytic-like activity in ddY mouse assessed as ambulatory activity at 1 mg/kg, po for 1 day measured after 1 hr assessed per 5 mins by tilting type ambulometer test; format: functional; outline: as §4
# [26] = Half life in rat; format: ADME, organism-based; conditions: in vivo
# Mus musculus [27] = assay: Anxiolytic-like activity in ddY mouse assessed as time spent in open-sided arms at 1 mg/kg, po for 2 days measured 24 hrs after final drug administration by elevated plus-maze test; format: functional; outline: as §2
# Mus musculus [28] = assay: Anxiolytic-like activity in ddY mouse assessed as pentobarbital-induced sleep time at 2 mg/kg, po administered 30 mins before pentobarbital challenge; format: functional; outline: as §7
# Mus musculus [29] = assay: Anxiolytic-like activity in ddY mouse assessed as pentobarbital-induced sleep time at 0.5 mg/kg, po administered 30 mins before pentobarbital challenge; format: functional; outline: as §7
# Mus musculus [30] = assay: Anxiolytic-like activity in ddY mouse assessed as ambulatory activity at 2 mg/kg, po for 7 days measured 24 hrs after final drug administration assessed per 5 mins by tilting type ambulometer test; format: functional; outline: as §3
# Mus musculus [31] = assay: Anxiolytic-like activity in ddY mouse assessed as time spent in open-sided arms at 2 mg/kg, po for 1 day measured after 1 hr by elevated plus-maze test; format: functional; outline: as §6
# Mus musculus [32] = assay: Anxiolytic-like activity in ddY mouse assessed as time spent in open-sided arms at 1 mg/kg, po for 3 days measured 24 hrs after final drug administration by elevated plus-maze test; format: functional; outline: as §2
# Mus musculus [33] = assay: Anxiolytic-like activity in ddY mouse assessed as ambulatory activity at 1 mg/kg, po for 3 days measured 24 hrs after final drug administration assessed per 5 mins by tilting type ambulometer test; format: functional; outline: as §3
# Mus musculus [34] = assay: Anxiolytic-like activity in ddY mouse assessed as pentobarbital-induced sleep time at 5 mg/kg, po administered 30 mins before pentobarbital challenge; format: functional; outline: as §7
# Mus musculus [35] = assay: Toxicity in ddY mouse assessed as induction of ataxia at 1 mg/kg, po after 1 to 3 hrs; format: organism-based; parameters: dose 1 mg/kg, route oral; conditions: in vivo
# Mus musculus [36] = assay: Toxicity in ddY mouse assessed as induction of sedation at 20 mg/kg, po after 1 to 3 hrs; format: organism-based; parameters: dose 20 mg/kg, route oral; conditions: in vivo
# Mus musculus [37] = assay: Anxiolytic-like activity in ddY mouse assessed as pentobarbital-induced sleep time at 20 mg/kg, po administered 30 mins before pentobarbital challenge; format: functional; outline: as §7
smiles,measurement,setting,value
Cn1c(=O)c2c(ncn2C)n(C)c1=O [CAFFEINE],Activity,Mus musculus [1],428.9
same,Activity,Mus musculus [2],3.4
CN1C(=O)CN=C(c2ccccc2)c2cc(Cl)ccc21 [DIAZEPAM],Activity,Mus musculus [3],24.7 s
same,Activity,Mus musculus [4],43.1
CCOC(=O)c1ncn2c1CN(C)C(=O)c1cc(F)ccc1-2 [FLUMAZENIL],Activity,Mus musculus [5],5.5 s
same,Activity,Mus musculus [6],31.5
C[C@@H]1C(=O)O[C@H]2C[C@@]34[C@H]5C[C@@H](C(C)(C)C)[C@]36[C@@H](OC(=O)[C@@H]6O)O[C@@]4(C(=O)O5)[C@]21O [GINKGOLIDE A],Activity,Mus musculus [7],17.4 s
same,Activity,Mus musculus [8],35.4
same,Activity,Mus musculus [9],40.1
same,Activity,Mus musculus [10],162.9
same,Activity,Mus musculus [11],40.1
same,Activity,Mus musculus [12],Non-toxic
same,Activity,Mus musculus [13],17.8 s
same,Activity,Mus musculus [14],Non-toxic
same,Activity,Mus musculus [15],Non-toxic
same,Activity,Mus musculus [16],Non-toxic
same,Activity,Mus musculus [17],7.6 s
same,Activity,Mus musculus [18],3690 s
same,Activity,Mus musculus [19],1.1
same,Activity,Mus musculus [20],182.8
same,Activity,Mus musculus [21],1.6
same,Activity,Mus musculus [3],18.6 s
same,Activity,Mus musculus [4],35.3
same,Activity,Mus musculus [22],31.6
same,Activity,Mus musculus [23],2830 s
same,Activity,Mus musculus [24],17.8 s
same,Activity,Mus musculus [25],39.1
same,half-life,[26],1.5 h
same,Activity,Mus musculus [27],10.5 s
same,Activity,Mus musculus [28],3510 s
same,Activity,Mus musculus [29],3270 s
same,Activity,Mus musculus [30],29.5
same,Activity,Mus musculus [31],5.9 s
same,Activity,Mus musculus [32],12.7 s
same,Activity,Mus musculus [33],35.5
same,Activity,Mus musculus [34],3694 s
same,Activity,Mus musculus [35],Non-toxic
same,Activity,Mus musculus [36],Non-toxic
same,Activity,Mus musculus [37],3490 s

# Reference: ChEMBL document CHEMBL1147232, “An anxiolytic-like effect of Ginkgo biloba extract and its constituent, ginkgolide-A, in mice” (J Nat Prod, 2003)
